Experimental data as given in PubChem BioAssay AID504499 (Broad Institute, 2011).
The source made the active and inactive calls.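 The calls were made as follows: active = compounds whose fitted half-maximal growth inhibition potency lies within ten times the top tested dose; inconclusive = flat inhibition of 30 to 70 percent, or poor fit; inactive = the rest.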

Columns and labels:
[1] = growth inhibition of C. albicans alone, dose response, counter-screen for antifungal drug resistance project, CaCi-2, no fluconazole, powder samples, set 9 (AID 504499); conditions: C. albicans CaCi-2 growth without fluconazole, Alamar Blue, 48 h; at 26 µM (top of the series)
Procedure, shortened: (§1)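 System: Candida albicans strain CaCi-2 yeast cells / Technique: Alamar Blue fluorescence, 544/590 nm / Dosing: pin-transferred compounds / Read-out: relative yeast growth derived from Alamar Blue fluorescence signal / Schedule: Yeast–compound growth 48 h, 37 °C, then Alamar Blue 2 h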

[2] = system: C. albicans CaCi-2 (fluconazole-resistant clinical isolate) growth without fluconazole, Alamar Blue, 48 h; assay: as above
Procedure, shortened: as §1

Structure (SMILES) | growth change, negative = inhibition [1] | AC50 [2] [µM]
CC1CCN(CCn2c3ccccc3c3nc4n(c(=O)c32)CCS4)CC1 | 2.22% (inactive) | –
O=C(Cn1c2ccc(F)cc2c2nc3n(c(=O)c21)CCS3)N1CCC(F)(F)CC1 | -9.87% (inactive) | –
COC(=O)Cn1nc(C2CCCCC2)c2ccccc21 | -13.2% (inactive) | –
O=C(Cn1c2ccccc2c2nc3n(c(=O)c21)CCS3)N1CCCCC1 | -17.6% (inactive) | –
O=C(Cn1c2ccc(F)cc2c2nc3n(c(=O)c21)CCS3)N1CC=CC1 | 2.91% (inactive) | –
O=C(O)Cn1c2ccccc2c2nc3n(c(=O)c21)CCS3 | 31.2% (inactive) | –
COC(=O)Cn1nc(C(C)(C)C)c2ccccc21 | 6.09% (inactive) | –
O=C(Cn1c2ccccc2c2nc3n(c(=O)c21)CCS3)N1CCC(F)(F)CC1 | 5.44% (inactive) | –
CC1(O)CN(C(=O)Cn2c3ccccc3c3nc4n(c(=O)c32)CCS4)C1 | 5.26% (inactive) | –
COC(=O)Cn1nc(-c2ccccc2)c2cccnc21 | -7.57% (inactive) | –
COC(=O)Cn1nc(-c2cccc(C)c2)c2ccccc21 | -23.2% (inactive) | –
COC(=O)Cn1nc(-c2cccc(OC)c2)c2ccccc21 | -28.4% (inactive) | –
O=C(O)Cn1c2ccc(F)cc2c2nc3n(c(=O)c21)CCS3 | -15.5% (inactive) | –
COC(=O)Cn1nc(-c2cccnc2)c2ccccc21 | 1.88% (inactive) | –
O=C(Cn1c2ccccc2c2nc3n(c(=O)c21)CCS3)N1CC=CC1 | 6.32% (inactive) | –
COC(=O)Cn1nc(-c2cscn2)c2ccccc21 | -11.4% (inactive) | –
O=C(Cn1c2ccccc2c2nc3n(c(=O)c21)CCS3)N1CCC(F)(F)C1 | 5.06% (inactive) | –
O=C(Cn1c2ccc(F)cc2c2nc3n(c(=O)c21)CCS3)N1CCC(F)(F)C1 | -1.64% (inactive) | –
COC(=O)Cn1nc(-c2cnco2)c2ccccc21 | 22% (inactive) | –
CCc1nn(CC(=O)OC)c2ccccc12 | -15.4% (inactive) | –
CN1CCN(C(=O)Cn2c3ccccc3c3nc4n(c(=O)c32)CCS4)CC1 | 2.02% (inactive) | –
O=C(Cn1c2ccccc2c2nc3n(c(=O)c21)CCS3)N1CCCC1 | -33.3% (inactive) | –
COC(=O)n1nc(-c2ccccc2)c2ccccc21 | -9.34% (inactive) | –
COC(=O)Cn1nc(-c2cccc(F)c2)c2ccccc21 | -24.6% (inactive) | –
COC(=O)Cn1nc(C2CC2)c2ccccc21 | 4% (inactive) | –
COC(=O)Cn1c2ccc(F)cc2c2nc3n(c(=O)c21)CCS3 | – | 19.4
c1ccc(-c2nn(Cc3nnco3)c3ccccc23)cc1 | 18.3% (inactive) | –
